Legend:
Trichomonas vaginalis = test: Antiparasitic activity against Trichomonas vaginalis 162 after 48 hrs by MTT assay; type: functional, organism-based; conditions: Trichomonas vaginalis, 162, 48 h
Outline: (§1)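 Trophozoite cultures grown in 96-well plates at 37 °C for 24 h, then serial two-fold dilutions (0.9-15 μg/cm³) added from DMSO stocks, 0.5% DMSO as 100%-growth control. Incubated 48 h, then MTT 4 h at 37 °C in dark. Dissolved in DMSO, A570 read. IC50 from sigmoid dose-response. Run in duplicate, three independent experiments in triplicate.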

Giardia intestinalis = test: Antiparasitic activity against Giardia lamblia Portland 1 after 48 hrs by MTT assay; type: functional, organism-based; conditions: Giardia duodenalis, Portland 1, 48 h; outline: as §1
[1] = Selectivity index, ratio of CC50 for HEK293 cells to IC50 for Trichomonas vaginalis 162; type: functional
[2] = Cytotoxicity against HEK293 cells after 18 hrs by MTT assay; type: cell-based; conditions: human
[3] = Selectivity index, ratio of CC50 for human HeLa cells to IC50 for Trichomonas vaginalis 162; type: functional
[4] = Cytotoxicity against human HeLa cells after 18 hrs by MTT assay; type: cell-based
Outline: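 Cells (5×10^4/well) seeded in RPMI-1640 with 10% FBS, overnight at 37 °C. Compounds added at 100 to 1.56 µM for 18 h at 37 °C. MTT (5 mg/ml in PBS) added for 3-4 h, formazan dissolved in DMSO. CC50 is the concentration giving 50% growth inhibition relative to untreated cells.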

[5] = Selectivity index, ratio of CC50 for human HeLa cells to IC50 for Giardia lamblia Portland 1; type: functional
[6] = Selectivity index, ratio of CC50 for HEK293 cells to IC50 for Giardia lamblia Portland 1; type: functional

Row | Compound | IC50 (Trichomonas vaginalis) [µM] | IC50 (Giardia intestinalis) [µM] | Ratio CC50/IC50 [1] | CC50 at 18 h [2] [µM] | Ratio CC50/IC50 [3] | CC50 at 18 h [4] [µM] | Ratio CC50/IC50 [5] | Ratio CC50/IC50 [6]
1 | COc1ccccc1/C=C/C(=O)c1cccc(OCc2cn(CCC[Si]34OCCN(CCO3)CCO4)nn2)c1 | 43.1 | 43.7 |  |  |  |  |  | 
2 | COc1ccc(/C=C/C(=O)c2ccccc2OCc2cn(CCC[Si]34OCCN(CCO3)CCO4)nn2)c(OC)c1 | 22.1 | 35.4 |  |  |  |  |  | 
3 | Cc1ccc(/C=C/C(=O)c2ccccc2OCc2cn(CCC[Si]34OCCN(CCO3)CCO4)nn2)cc1 | 50 | 48 |  |  |  |  |  | 
4 | O=C(/C=C/c1ccc(Cl)cc1)c1ccc(OCc2cn(CCC[Si]34OCCN(CCO3)CCO4)nn2)cc1 | 21.9 | 33.1 |  |  |  |  |  | 
5 | COc1ccccc1/C=C/C(=O)c1ccccc1OCc1cn(CCC[Si]23OCCN(CCO2)CCO3)nn1 | 23.8 |  |  |  |  |  |  | 
6 | COc1ccc(/C=C/C(=O)c2ccccc2OCc2cn(CCC[Si]34OCCN(CCO3)CCO4)nn2)c(OC)c1OC | 21.3 |  | 13.39 | 285 | 10.92 | 232 |  | 
7 | COc1ccc(/C=C/C(=O)c2ccc(OCc3cn(CCC[Si]45OCCN(CCO4)CCO5)nn3)cc2)cc1 | 21.6 | 54.9 |  |  |  |  |  | 
8 | O=C(/C=C/c1ccccc1)c1ccc(OCc2cn(CCC[Si]34OCCN(CCO3)CCO4)nn2)cc1 | 27.2 | 59.7 |  |  |  |  |  | 
9 | COc1ccc(/C=C/C(=O)c2cccc(OCc3cn(CCC[Si]45OCCN(CCO4)CCO5)nn3)c2)c(OC)c1 | 43.8 | 43.9 |  |  |  |  |  | 
10 | O=C(/C=C/c1ccccc1)c1cccc(OCc2cn(CCC[Si]34OCCN(CCO3)CCO4)nn2)c1 | 65.6 | 81 |  |  |  |  |  | 
11 | O=C(/C=C/c1ccc(Cl)cc1)c1cccc(OCc2cn(CCC[Si]34OCCN(CCO3)CCO4)nn2)c1 | 55.7 | 78.5 |  |  |  |  |  | 
12 | Cc1ccc(/C=C/C(=O)c2ccc(OCc3cn(CCC[Si]45OCCN(CCO4)CCO5)nn3)cc2)cc1 | 24.8 | 33.2 | 7.97 | 198 | 7.61 | 189 | 5.68 | 5.95
13 | COc1ccc(/C=C/C(=O)c2ccccc2OCc2cn(CCC[Si]34OCCN(CCO3)CCO4)nn2)cc1 | 26.7 | 32.2 |  |  |  |  |  | 
14 | COc1ccc(/C=C/C(=O)c2ccc(OCc3cn(CCC[Si]45OCCN(CCO4)CCO5)nn3)cc2)c(OC)c1OC | 18.2 | 30.2 | 14.78 | 270 | 12.46 | 227 | 7.53 | 8.94
15 | COc1ccc(/C=C/C(=O)c2cccc(OCc3cn(CCC[Si]45OCCN(CCO4)CCO5)nn3)c2)c(OC)c1OC | 42.1 | 19.6 | 7.79 | 328 | 8.07 | 340 | 17.36 | 16.74
16 | COc1ccccc1/C=C/C(=O)c1ccc(OCc2cn(CCC[Si]34OCCN(CCO3)CCO4)nn2)cc1 | 22.7 | 40.9 |  |  |  |  |  | 
17 | COc1ccc(/C=C/C(=O)c2cccc(OCc3cn(CCC[Si]45OCCN(CCO4)CCO5)nn3)c2)cc1 | 30.3 |  | 8.81 | 267 | 6.7 | 203 |  | 
18 | Cc1ccc(/C=C/C(=O)c2cccc(OCc3cn(CCC[Si]45OCCN(CCO4)CCO5)nn3)c2)cc1 | 101 | 131 |  |  |  |  |  | 
19 | O=C(/C=C/c1ccc(Cl)cc1)c1ccccc1OCc1cn(CCC[Si]23OCCN(CCO2)CCO3)nn1 | 22.3 | 33.9 |  |  |  |  |  | 
20 | O=C(/C=C/c1ccccc1)c1ccccc1OCc1cn(CCC[Si]23OCCN(CCO2)CCO3)nn1 | 23.3 | 28.1 | 8.94 | 208 | 10.23 | 238 | 8.48 | 7.41
21 | COc1ccc(/C=C/C(=O)c2ccc(OCc3cn(CCC[Si]45OCCN(CCO4)CCO5)nn3)cc2)c(OC)c1 | 22.9 | 31.9 |  |  |  |  |  | 
22 | Cc1ncc([N+](=O)[O-])n1CCO [METRONIDAZOLE] | 55.9 | 62.5 |  |  |  |  |  | 

Source: ChEMBL document CHEMBL3758079, “Design, synthesis and biological evaluation of chalconyl blended triazole allied organosilatranes as giardicidal and trichomonacidal agents” (Eur J Med Chem, 2016)
